According to ChEMBL document CHEMBL1795208 (J Med Chem, 2011):

Columns and labels:
Type in all cases: functional, cell-based
[1] = system: MCF7; test: Antiproliferative activity against human MCF7 cells expressing estrogen receptor after 72 hrs by MTS/PMS assay; conditions: MCF7, 72 h
Summary of the method: (§1)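 Cells kept in Advanced DMEM/F12 (1:1) with non-essential amino acids, 2 mM L-glutamine, penicillin, streptomycin and 10% FBS at 37 °C, 5% CO2. Seeded at 2000/well, attached overnight. Compound added in DMSO across a concentration range (1% DMSO final) for 72 h. Viable cells read by MTS/PMS and normalized to 1% DMSO controls (100%). IC50 taken from separate triplicate experiments.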

[2] = system: SK-BR-3; test: Antiproliferative activity against human SKBR3 cells expressing HER2 after 72 hrs by MTS/PMS assay; conditions: SK-BR-3, 72 h; summary of the method: as §1
[3] = Antiproliferative activity against human androgen-independent PC3MM2 cells after 72 hrs by MTS/PMS assay; conditions: PC3MM2, 72 h; summary of the method: as §1

Row | IC50 [1] | IC50 [2] | SMILES | IC50 [3]
1 | 8.52 µM | 6.38 µM | COc1cccc(-c2cc(C(=O)Nc3cc4ccc(OC5CC(C)C[C@@H](O)[C@H]5O)c(OC)c4oc3=O)ccc2OC)c1 (stereo partly specified) | –
2 | – | 0.5 µM | CO[C@@H]1[C@@H](O)[C@@H](O)[C@H](Oc2ccc3cc(NC(=O)c4ccc(O)c(CC=C(C)C)c4)c(=O)oc3c2C)OC1(C)C | –
3 | 0.58 µM | 0.42 µM | COc1cc2cc(NC(=O)c3ccc(OC(C)=O)c(CC=C(C)C)c3)c(=O)oc2c(C)c1OC1CCN(C)CC1 | 1.41 µM
4 | 3.26 µM | 0.77 µM | COc1c(OCCCN(C)C)ccc2cc(NC(=O)c3ccc(O)c(CC=C(C)C)c3)c(=O)oc12 | 9.24 µM
5 | 1.56 µM | 3.45 µM | COc1cccc(-c2cc(C(=O)Nc3cc4ccc(OC5CC(C)(C)C[C@@H](O)[C@H]5O)c(OC)c4oc3=O)ccc2OC)c1 (stereo partly specified) | –
6 | – | 0.37 µM | CO[C@@H]1[C@@H](O)[C@@H](O)[C@H](Oc2ccc3cc(NC(=O)c4cc5ccccc5[nH]4)c(=O)oc3c2C)OC1(C)C | –
7 | > 100 µM | > 100 µM | COc1cccc(-c2cc(C(=O)Nc3cc4cc(OC)c(OS(=O)(=O)c5ccc(C)cc5)c(C)c4oc3=O)ccc2OC)c1 | > 100 µM
8 | 10.1 µM | 8.18 µM | COc1cccc(-c2cc(C(=O)Nc3cc4cc(OC)c(OC5CCC[C@@H](O)[C@H]5O)c(C)c4oc3=O)ccc2OC)c1 (stereo partly specified) | –
9 | – | 2 µM | CO[C@@H]1[C@@H](O)[C@@H](O)[C@H](Oc2ccc3cc(NC(=O)CCCCC(=O)Nc4cc5ccc(O[C@H]6OC(C)(C)[C@@H](OC)[C@H](O)[C@@H]6O)cc5oc4=O)c(=O)oc3c2C)OC1(C)C | –
10 | 20.5 µM | 19.4 µM | COc1cccc(-c2cc(C(=O)Nc3cc4cc(OC)c(OCC(O)CO)c(C)c4oc3=O)ccc2OC)c1 (stereo unspecified) | –
11 | – | – | CC(C)=CCc1cc(C(=O)Nc2cc3ccc(OC4CCN(C)CC4)c(C)c3oc2=O)ccc1O | 1.37 µM
12 | – | – | CC(=O)Oc1ccc(C(=O)Nc2cc3ccc(OCCCN(C)C)c(C)c3oc2=O)cc1CC=C(C)C | 1.42 µM
13 | 1.54 µM | 0.92 µM | COc1c(OC2CCN(C)CC2)ccc2cc(NC(=O)c3ccc(O)c(CC=C(C)C)c3)c(=O)oc12 | 3.53 µM
14 | – | – | CC(C)=CCc1cc(C(=O)Nc2cc3ccc(OCCCN(C)C)c(C)c3oc2=O)ccc1O | 1.81 µM
15 | – | 7.5 µM | CO[C@@H]1[C@@H](OC(N)=O)[C@@H](O)[C@H](Oc2ccc3cc(NC(=O)c4ccc(O)c(CC=C(C)C)c4)c(=O)oc3c2C)OC1(C)C | –
16 | > 100 µM | > 100 µM | COc1cccc(-c2cc(C(=O)Nc3cc4cc(OC)c(OC5CC(C)C[C@@H](O)[C@H]5O)c(C)c4oc3=O)ccc2OC)c1 (stereo partly specified) | –
17 | 5.46 µM | 7.44 µM | COc1cccc(-c2cc(C(=O)Nc3cc4ccc(OC5CCC[C@@H](O)[C@H]5O)c(OC)c4oc3=O)ccc2OC)c1 (stereo partly specified) | –
18 | 5.23 µM | 1.13 µM | Cc1c(OCCCN(C)C)ccc2cc(NC(=O)c3cc4ccccc4[nH]3)c(=O)oc12 | 13.7 µM
19 | 0.8 µM | 0.39 µM | COc1cc2cc(NC(=O)c3ccc(O)c(CC=C(C)C)c3)c(=O)oc2c(C)c1OCCCN(C)C | 1.38 µM
20 | > 100 µM | > 100 µM | COc1cccc(-c2cc(C(=O)Nc3cc4cc(OC)c(OC5CC(C)(C)C[C@@H](O)[C@H]5O)c(C)c4oc3=O)ccc2OC)c1 (stereo partly specified) | –
21 | 1.64 µM | 1.07 µM | COc1c(OC2CCN(C)CC2)ccc2cc(NC(=O)c3ccc(OC(C)=O)c(CC=C(C)C)c3)c(=O)oc12 | 3.98 µM
22 | 18.7 µM | 7.5 µM | COc1cccc(-c2cc(C(=O)Nc3cc4ccc(OC5OC(C)(C)[C@H](OC)[C@@H](O)[C@H]5O)c(C)c4oc3=O)ccc2OC)c1 (stereo partly specified) | –
23 | – | – | CC(=O)Oc1ccc(C(=O)Nc2cc3ccc(OC4CCN(C)CC4)c(C)c3oc2=O)cc1CC=C(C)C | 2.12 µM

Row | SMILES | IC50 [1] | IC50 [2] | IC50 [3]
24 | CO[C@H]1[C@H](OC(=O)c2ccc(C)[nH]2)[C@H](O)[C@@H](Oc2ccc3c(O)c(NC(=O)c4c[nH]c(C(=O)Nc5c(O)c6ccc(O[C@H]7OC(C)(C)[C@@H](OC)[C@H](OC(=O)c8ccc(C)[nH]8)[C@@H]7O)c(C)c6oc5=O)c4C)c(=O)oc3c2C)OC1(C)C [COUMERMYCIN A1] | – | 70 µM | –
